Experimental findings from ChEMBL document CHEMBL3774315, “Discovery of new low-molecular-weight p53-Mdmx disruptors and their anti-cancer activities” (Bioorg Med Chem, 2016) are described below.

Calls of active or inactive are those of the source. No cut-off for these calls is given here.

The target in data set [1] is Tumour suppressor protein p53/Mdm4 (Homo sapiens, UniProt O15151+P04637). In words: Inhibition of Flag-tagged p53/GST-tagged Mdmx (unknown origin) expressed in Escherichia coli BL21 after 1 hr by ELISA microplate reader method.
Tumour suppressor protein p53/Mdm4, sequence (P04637 whole entry): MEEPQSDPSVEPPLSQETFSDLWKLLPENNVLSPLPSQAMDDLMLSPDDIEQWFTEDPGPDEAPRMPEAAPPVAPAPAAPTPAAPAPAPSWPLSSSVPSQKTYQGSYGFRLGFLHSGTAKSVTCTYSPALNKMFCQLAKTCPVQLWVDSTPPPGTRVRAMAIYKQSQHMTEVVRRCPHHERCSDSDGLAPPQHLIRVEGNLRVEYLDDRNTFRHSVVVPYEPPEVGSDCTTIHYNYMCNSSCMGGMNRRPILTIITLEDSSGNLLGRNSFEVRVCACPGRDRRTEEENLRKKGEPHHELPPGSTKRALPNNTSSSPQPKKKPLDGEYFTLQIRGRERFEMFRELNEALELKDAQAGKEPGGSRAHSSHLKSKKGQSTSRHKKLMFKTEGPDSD
Tumour suppressor protein p53/Mdm4, sequence (O15151 whole entry): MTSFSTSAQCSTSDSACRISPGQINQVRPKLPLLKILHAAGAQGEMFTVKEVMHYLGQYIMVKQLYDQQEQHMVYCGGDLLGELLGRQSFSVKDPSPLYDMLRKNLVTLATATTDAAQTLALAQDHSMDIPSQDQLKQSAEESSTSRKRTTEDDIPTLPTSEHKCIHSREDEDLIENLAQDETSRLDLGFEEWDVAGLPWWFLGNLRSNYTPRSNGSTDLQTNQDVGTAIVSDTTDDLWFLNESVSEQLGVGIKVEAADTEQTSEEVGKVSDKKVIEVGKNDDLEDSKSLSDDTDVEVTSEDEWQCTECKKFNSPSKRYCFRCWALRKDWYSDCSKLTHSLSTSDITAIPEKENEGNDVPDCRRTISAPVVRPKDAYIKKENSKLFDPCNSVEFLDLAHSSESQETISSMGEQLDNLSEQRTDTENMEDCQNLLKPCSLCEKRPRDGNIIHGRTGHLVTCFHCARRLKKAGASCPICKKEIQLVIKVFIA
In data set [2] the target is Cellular tumor antigen p53/Death-associated protein kinase 1 (Homo sapiens, UniProt P04637+P53355). Nature of the data set: Inhibition of Flag-tagged p53/GST-tagged DAPK1 (unknown origin) expressed in Escherichia coli BL21 after 1 hr by ELISA microplate reader method.
Cellular tumor antigen p53/Death-associated protein kinase 1, sequence (P04637 whole entry): as the sequence (P04637 whole entry) above
Cellular tumor antigen p53/Death-associated protein kinase 1, sequence (P53355 whole entry): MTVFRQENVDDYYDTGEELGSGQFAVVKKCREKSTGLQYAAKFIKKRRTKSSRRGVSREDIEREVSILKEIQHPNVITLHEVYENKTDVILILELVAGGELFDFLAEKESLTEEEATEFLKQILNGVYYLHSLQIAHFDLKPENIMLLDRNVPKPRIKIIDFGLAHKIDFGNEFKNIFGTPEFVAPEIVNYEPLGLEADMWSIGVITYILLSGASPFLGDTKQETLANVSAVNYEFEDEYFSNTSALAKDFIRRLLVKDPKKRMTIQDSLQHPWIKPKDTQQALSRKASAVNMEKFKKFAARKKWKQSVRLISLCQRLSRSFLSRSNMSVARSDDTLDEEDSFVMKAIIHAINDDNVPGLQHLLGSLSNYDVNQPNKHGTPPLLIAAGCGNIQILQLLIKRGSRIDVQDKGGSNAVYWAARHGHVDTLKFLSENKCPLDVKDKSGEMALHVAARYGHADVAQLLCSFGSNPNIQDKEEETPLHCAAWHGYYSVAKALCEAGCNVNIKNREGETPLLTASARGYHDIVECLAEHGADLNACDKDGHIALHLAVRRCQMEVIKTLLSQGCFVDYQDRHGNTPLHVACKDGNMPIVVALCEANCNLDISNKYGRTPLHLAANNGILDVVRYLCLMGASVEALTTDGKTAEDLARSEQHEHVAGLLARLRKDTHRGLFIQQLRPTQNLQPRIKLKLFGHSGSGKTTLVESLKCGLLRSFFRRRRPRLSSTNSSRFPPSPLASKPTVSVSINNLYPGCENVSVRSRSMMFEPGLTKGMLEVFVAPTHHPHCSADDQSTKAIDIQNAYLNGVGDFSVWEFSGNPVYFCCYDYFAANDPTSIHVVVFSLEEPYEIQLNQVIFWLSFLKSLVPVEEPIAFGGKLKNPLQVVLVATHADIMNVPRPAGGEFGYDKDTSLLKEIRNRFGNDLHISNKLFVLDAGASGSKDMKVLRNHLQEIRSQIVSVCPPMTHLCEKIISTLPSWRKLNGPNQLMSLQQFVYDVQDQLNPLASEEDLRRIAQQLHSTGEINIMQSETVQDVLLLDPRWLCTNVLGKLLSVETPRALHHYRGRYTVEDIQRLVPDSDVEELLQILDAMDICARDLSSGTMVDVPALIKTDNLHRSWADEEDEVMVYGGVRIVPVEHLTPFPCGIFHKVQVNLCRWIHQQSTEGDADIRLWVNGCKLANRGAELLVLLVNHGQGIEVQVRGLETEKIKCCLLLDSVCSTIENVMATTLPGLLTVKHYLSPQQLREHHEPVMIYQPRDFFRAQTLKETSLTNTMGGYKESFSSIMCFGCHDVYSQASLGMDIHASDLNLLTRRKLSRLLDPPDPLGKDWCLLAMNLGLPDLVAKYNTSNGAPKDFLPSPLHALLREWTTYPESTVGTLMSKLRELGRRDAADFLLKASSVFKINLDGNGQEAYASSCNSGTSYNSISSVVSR
Data set [3] concerns the target Tumour suppressor p53/oncoprotein Mdm2 (Homo sapiens, UniProt P04637+Q00987). In words: Inhibition of Flag-tagged p53/GST-tagged Mdm2 (unknown origin) expressed in Escherichia coli BL21 after 1 hr by ELISA microplate reader method.
Data set [4] deals with Cellular tumor antigen p53/Peptidyl-prolyl cis-trans isomerase D (Homo sapiens, UniProt P04637+Q08752). Nature of the data set: Inhibition of Flag-tagged p53/GST-tagged PPID (unknown origin) expressed in Escherichia coli BL21 after 1 hr by ELISA microplate reader method.
Cellular tumor antigen p53/Peptidyl-prolyl cis-trans isomerase D, sequence (P04637 whole entry): as the sequence (P04637 whole entry) above
Cellular tumor antigen p53/Peptidyl-prolyl cis-trans isomerase D, sequence (Q08752 whole entry): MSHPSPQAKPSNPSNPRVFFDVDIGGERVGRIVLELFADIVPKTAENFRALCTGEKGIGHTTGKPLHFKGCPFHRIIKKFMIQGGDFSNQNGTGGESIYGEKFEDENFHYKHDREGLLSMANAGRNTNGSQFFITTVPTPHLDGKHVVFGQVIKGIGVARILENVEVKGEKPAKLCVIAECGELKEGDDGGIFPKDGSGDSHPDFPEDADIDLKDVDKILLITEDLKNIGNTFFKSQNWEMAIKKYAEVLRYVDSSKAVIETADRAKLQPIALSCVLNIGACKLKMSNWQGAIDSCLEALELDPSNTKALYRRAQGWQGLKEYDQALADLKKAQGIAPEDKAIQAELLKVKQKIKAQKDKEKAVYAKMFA
For another data set, the system named is A-431. In words: Cytotoxicity against human A431 cells expressing mutant p53 assessed as growth inhibition after 48 hrs by crystal violet staining based spectrophotometry. It is filed as functional, cell-based. Put shortly:
(§1)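 Cells seeded at 2 × 10^4 per well and held 24 h at 37 °C in 5% CO2. Serial dilutions (0, 10, 15, 20, 25 or 30 µM) then added for 48 h. Cells stained 15 min with crystal violet (0.75% dye, 0.25% NaCl, 1.75% formaldehyde, 50% EtOH) and read at 600 nm. Viability is expressed as percent of untreated control.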

A further data set deals with HCT-116. Nature of the data set: Cytotoxicity against human HCT116 cells expressing WT p53 and Mdmx assessed as growth inhibition after 48 hrs by crystal violet staining based spectrophotometry. It is filed as functional, cell-based. The method in brief: as §1
Another data set relates to A-427. In words: Cytotoxicity against human A427 cells expressing WT p53 and Mdmx assessed as growth inhibition after 48 hrs by crystal violet staining based spectrophotometry. Format: functional, cell-based. The method in brief:
as §1

For data set [5], the system named is MCF7. In words: Cytotoxicity against human MCF7 cells expressing WT p53 and Mdmx assessed as growth inhibition after 48 hrs by crystal violet staining based spectrophotometry. It is filed as functional, cell-based. The method in brief: as §1
The test system of a further data set is MDA-MB-468. In words: Cytotoxicity against human MDA-MB-468 cells expressing mutant p53 assessed as growth inhibition after 48 hrs by crystal violet staining based spectrophotometry. It is filed as functional, cell-based. The method in brief: as §1
In data set [6] the test system is MCF7. Nature of the data set: Increase in p53 expression in human MCF7 cells nuclei after 24 hrs by DAPI staining based immunofluorescence microscopy. Format: functional, cell-based. The method in brief: (§2)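 Cells seeded at 3.0 × 10^4/mL in chamber slides and grown 24 h, then exposed to 10 µM sample for a further 24 h. Fixed in 3% paraformaldehyde (25 °C, 30 min), permeabilized with 0.05% Triton X-100 and blocked with 3% BSA. Stained with anti-p53 (1:50, overnight, 4 °C) and an Alexa 488 secondary (1:200, 30 min). Nuclei counterstained with DAPI; examined by fluorescence/confocal microscopy.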

Data set [7] has as its system Mus musculus. In words: Upregulation of Mdm2 protein expression in human HCT116 cells xenografted nude BALB/c mouse tumors at 150 mg/kg/day, po administered every other day until day 38 and measured on day 40 by Western blot analysis. It is filed as functional, organism-based. To be noted: HCT-116. Put shortly: (§3)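 Tumors excised at day 40 from orally dosed HCT116-xenograft nude mice, frozen in liquid nitrogen, ground and suspended in lysis buffer, then spun at 15,000 × g at 4 °C. 10 µg protein (measured by BCA) run on SDS-PAGE, blotted to PVDF and probed for p53, Mdm2, p21 and cleaved caspase 3 (1:1000) or full-length caspase 3 (3:1000). ECL detection.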

Data set [8] has as its system MCF7. In words: Upregulation of Mdm2 in human MCF7 cells after 24 hrs by Western blot analysis. It is filed as functional, cell-based. Put shortly: (§4)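 MCF-7 cells plated at 1.0 × 10^6 per 60-mm dish, grown 24 h, washed and given fresh medium for another 24 h. Treated with compound or 0.1% DMSO for 24 or 48 h. Floating and adherent cells lysed in Tris/NaCl/EDTA/EGTA/NP-40 buffer with Na3VO4, NaF, DTT, PMSF and protease inhibitors. 10 µg protein separated by SDS-PAGE, probed with primary antibodies at 1:1000, detected by ECL chemiluminescence.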

The test system of data set [9] is Mus musculus. In words: Toxicity in human HCT116 cells xenografted nude BALB/c mouse assessed as body weight loss at 150 mg/kg/day, po administered every other day until day 38 and measured on day 40. It is filed as organism-based, HCT-116. The following applies: in vivo. Put shortly: (§5)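 HCT116 cells (1.5 × 10^6 per 100 µL Matrigel) injected s.c. into the backs of 6-week-old female BALB/c-nu/nu mice. Once tumors reached 70–143 mm3, compound (2.0 or 3.0 mg/200 µL) or vehicle (0.1% Tween 80, 200 µL) was given orally every other day until day 38. n = 6 or 9 treated, 7 control. Tumor length, width and body weight were monitored. Activity is mean treated tumor volume as a percentage of control.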

Data set [10] relates to MCF7. In words: Upregulation of p21 in human MCF7 cells after 24 hrs by Western blot analysis. It is filed as functional, cell-based. The method in brief:
as §4

Data set [11] concerns Mus musculus. Nature of the data set: Induction of apoptosis in human HCT116 cells xenografted nude BALB/c mouse tumors at 100 to 150 mg/kg/day, po administered every other day until day 38 and measured on day 40 by TUNEL assay. The following applies: HCT-116. It is filed as functional, organism-based. The method in brief: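 Tumor sections from orally dosed HCT116-xenograft nude mice underwent TUNEL staining, performed by an outside service. TUNEL-positive cells were counted as a percentage of all cells over eight fields at ×20 magnification.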

Data set [12] in a line: Antitumor activity against human HCT116 cells xenografted in nude BALB/c mouse assessed as decrease in tumor growth at 100 mg/kg/day, po administered every other day until day 38 and measured on day 40. Format: functional. The following applies: HCT-116, po. The method in brief: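 Female BALB/c-nu/nu mice, 6 weeks old, given HCT116 cells (1.5 × 10^6 in 100 µL Matrigel) subcutaneously in the back. Once tumours reached 70–143 mm3, drug (2.0 mg/200 µL) or vehicle (0.1% Tween 80, 200 µL) was given orally every other day to day 38. Tumour length/width and body weight were tracked. Result expressed as mean treated tumour volume as % of control mean.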

For data set [13], the system named is Mus musculus. In words: Upregulation of p53 protein expression in human HCT116 cells xenografted nude BALB/c mouse tumors at 150 mg/kg/day, po administered every other day until day 38 and measured on day 40 by Western blot analysis. Format: functional, organism-based. The following applies: HCT-116. The method in brief:
as §3

In data set [14] the test system is Mus musculus. Nature of the data set: Toxicity in human HCT116 cells xenografted nude BALB/c mouse assessed as body weight loss at 100 mg/kg/day, po administered every other day until day 38 and measured on day 40. It is filed as organism-based, HCT-116. The following applies: in vivo. Put shortly:
as §5

Data set [15] can be described thus: Cytotoxicity against human TIG7 cells expressing wild-type p53 assessed as growth inhibition after 48 hrs by crystal violet staining based spectrophotometry. To be noted: tig7, 48 h.
Another data set relates to IMR-32. In words: Increase in p53 expression in human IMR32 cells nuclei after 24 hrs by DAPI staining based immunofluorescence microscopy. Format: functional, cell-based. The method in brief: as §2
In data set [16] the test system is Mus musculus. Nature of the data set: Induction of apoptosis in human HCT116 cells xenografted nude BALB/c mouse tumors assessed as upregulation of caspase-3 protein expression at 150 mg/kg/day, po administered every other day until day 38 and measured on day 40 by Western blot analysis. Format: functional, organism-based. To be noted: HCT-116. The method in brief:
as §3

The test system of data set [17] is MCF7. In words: Upregulation of p53 in human MCF7 cells after 24 hrs by Western blot analysis. It is filed as functional, cell-based. The method in brief: as §4
The subject of data set [18] is Mus musculus. In words: Upregulation of p21 protein expression in human HCT116 cells xenografted nude BALB/c mouse tumors at 150 mg/kg/day, po administered every other day until day 38 and measured on day 40 by Western blot analysis. It is filed as functional, organism-based. The following applies: HCT-116. Put shortly:
as §3

Tumour suppressor p53/oncoprotein Mdm2, sequence (P04637 whole entry): as the sequence (P04637 whole entry) above
Tumour suppressor p53/oncoprotein Mdm2, sequence (Q00987 whole entry): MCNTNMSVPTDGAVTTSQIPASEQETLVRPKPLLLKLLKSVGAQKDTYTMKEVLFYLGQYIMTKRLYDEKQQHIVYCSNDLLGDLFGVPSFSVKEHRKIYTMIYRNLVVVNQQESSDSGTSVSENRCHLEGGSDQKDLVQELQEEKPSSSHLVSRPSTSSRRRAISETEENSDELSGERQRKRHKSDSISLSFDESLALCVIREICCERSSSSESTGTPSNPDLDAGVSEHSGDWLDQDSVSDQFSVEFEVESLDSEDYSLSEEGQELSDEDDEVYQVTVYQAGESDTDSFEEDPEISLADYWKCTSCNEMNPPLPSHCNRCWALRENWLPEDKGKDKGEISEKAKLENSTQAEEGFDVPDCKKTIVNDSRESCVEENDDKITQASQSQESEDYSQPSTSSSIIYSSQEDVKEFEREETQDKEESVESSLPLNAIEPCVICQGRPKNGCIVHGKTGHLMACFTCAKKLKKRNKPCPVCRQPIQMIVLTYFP

As for `O=C(Nc1ccccc1S)c1ccc(Cl)cc1`, the IC50 is 3.4 µM in data set [1], over 25 µM in [2], 18.4 µM in data set [3] and over 25 µM in data set [4].

On to `CC(C)C(=O)Nc1ccccc1O`, for which the half-maximal inhibitory concentration (IC50) in data set [1], in data set [2], in [3] and in data set [4] was over 25 µM throughout.

Consider `O=C(Nc1ccccc1S)c1ccccc1`, for which the half-maximal inhibitory concentration (IC50) in [1] was 7.2 µM; in data set [2], over 25 µM; in data set [3] it was over 25 µM; in data set [4], over 25 µM.

For the compound `CC(C)C(=O)Nc1ccccc1S`, the “growth inhibition (GI)” value in the data set on A-431, with HCT-116, with A-427, with MCF7 [5] and with MDA-MB-468 was “Active” throughout. In addition, the IC50 in [1] was 6.3 µM; in data set [2] it was over 25 µM; in data set [3], over 25 µM; in data set [4], over 25 µM.

As for `CC(C)C(=O)Nc1ccccc1SC(=O)C(C)C`, the result in the data set with MCF7 [6], in the data set with Mus musculus [7], in the data set on Mus musculus [13], in the data set with IMR-32, in the data set on Mus musculus [16] and with Mus musculus [18] was Active. In addition, the “growth inhibition (GI)” value in the data set with A-431 and in the data set on MDA-MB-468 was “Active” each time. Also, the IC50 in [1] is 1.5 µM; in data set [2] it was over 25 µM; in data set [3] it was 13.1 µM; in [4], over 25 µM. In addition, the Activity result with MCF7 [8] is “Dose-dependent effect”; in the data set with Mus musculus [9], “Non-toxic”; with MCF7 [10], “Dose-dependent effect”; in the data set on Mus musculus [11] it was “Dose-dependent effect”; with Mus musculus [14], “Non-toxic”; in [15], “Toxic”. In addition, the Activity result in the data set on MCF7 [17] was “Dose-dependent effect”. Besides, the “growth inhibition (GI)” value in the data set on HCT-116, with A-427 and in the data set with MCF7 [5] was “Dose-dependent effect” in each case. Also, in data set [12], the T/C % at 100 mg/kg/day amounted to 49%.

`CC(C)C(=O)Nc1ccccc1OC(=O)C(C)C`: the IC50 in data set [1], in data set [2], in [3] and in [4] was over 25 µM throughout.

As for `CC(C)C(=O)Sc1ccccc1NC(=O)c1ccccc1`, the IC50 in [1] is 4.6 µM; in data set [2] it was over 25 µM; in data set [3] it was 14.6 µM; in data set [4], over 25 µM.

With `COc1ccc(C2=N[C@@H](c3ccc(Cl)cc3)[C@@H](c3ccc(Cl)cc3)N2C(=O)N2CCNC(=O)C2)c(OC(C)C)c1`, the result with MCF7 [6], with MCF7 [8], in the data set on MCF7 [10], in the data set with IMR-32 and in the data set with MCF7 [17] was Active.

Consider `O=C(Nc1ccccc1S)c1ccc(Cl)nc1`, for which the IC50 was 8.9 µM in data set [1], over 25 µM in [2], 15.3 µM in [3] and over 25 µM in data set [4].

In the case of `CCCCCCCC(=O)Nc1ccccc1S`, the IC50 in data set [1], in data set [2], in data set [3] and in data set [4] was over 25 µM in each case.
